ChEMBL document CHEMBL4364265, “Oridonin derivatives as potential anticancer drug candidates triggering apoptosis through mitochondrial pathway in the liver cancer cells” (Eur J Med Chem, 2019)
Active and inactive are the calls of the source. No cut-off for these calls is given here.

Columns and labels:
[1] = test system: HepG2; test: Antiproliferative activity against human HepG2 cells incubated for 72 hrs by CCK8 cells; assay type: functional, cell-based; details: HepG2, 72 h
Summary of the method: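 CCK-8 proliferation assay. 10,000 cells per well were preincubated 24 h at 37 °C with 5% CO2, then given compound dissolved in DMSO and incubated 72 h. CCK-8 was added for 4 h and absorbance read at 450 nm. IC50 was taken from dose-response curves as mean ± SEM of at least three independent experiments, with paclitaxel as positive control. HepG2 and L-O2 were grown in DMEM/10% FBS; A549 and RPMI-8226 in RPMI 1640/10% FBS.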

[2] = test system: HepG2; test: Induction of apoptosis in human HepG2 cells assessed as necrotic cells at 1 uM incubated for 24 hrs by annexin V staining based cell counting method (reference value: 3.40%); assay type: functional
[3] = Selectivity index, ratio of IC50 for human LO2 cells to IC50 for human PLC/PRF/5 cells
Summary of the method: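 L-O2 and PLC/PRF/5 cells were grown in DMEM with 10% FBS at 37 °C and 5% CO₂. For CCK-8 proliferation, 10,000 cells per well were pre-incubated 24 h, then exposed to compound in DMSO for 72 h. CCK-8 was added for 4 h and A450 read. IC50 came from dose–response curves; SI is IC50(L-O2)/IC50(PLC/PRF/5).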

[4] = test system: HepG2; test: Induction of apoptosis in human HepG2 cells assessed as late apoptotic cells at 0.25 uM incubated for 24 hrs by annexin V staining based cell counting method (reference value: 5.65%); assay type: functional
[5] = test system: HepG2; test: Induction of apoptosis in human HepG2 cells assessed as late apoptotic cells at 1 uM incubated for 24 hrs by annexin V staining based cell counting method (reference value: 5.65%); assay type: functional
[6] = test system: PLC-PRF-5; test: Induction of apoptosis in human PLC/PRF/5 cells assessed as down regulation of Bcl2 protein expression level incubated for 24 hrs by Western blot analysis; assay type: functional, cell-based
Summary of the method: (§1)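 Cells were treated 24 h in DMEM with 0, 0.25, 0.5, 1.0 or 1.25 µM compound. Adherent and floating cells were lysed in RIPA on ice and protein measured by BCA. Equal protein was run on 7.5–12.5% SDS-PAGE and transferred to PVDF. Membranes were blocked in 5% milk/PBST, incubated with primary antibody overnight at 4 °C, and detected by ECL.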

[7] = test system: HepG2; test: Induction of apoptosis in human HepG2 cells assessed as increase in cytochrome c protein expression level at 0.25 to 1.25 uM incubated for 24 hrs by Western blot analysis; assay type: functional, cell-based; summary of the method: as §1
[8] = test system: PLC-PRF-5; test: Induction of cell cycle arrest in human PLC/PRF/5 cells assessed as accumulation at S phase at 1 uM incubated for 24 hrs by PI staining based flow cytometric analysis (reference value: 42.03%); assay type: functional
[9] = test system: HepG2; test: Induction of mitochondrial membrane potential loss in human HepG2 cell incubated for 24 hrs by JC1 staining based fluorescence microscopic method; assay type: functional
Summary of the method: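 Cells seeded in 12-well plates, cultured 12 h, treated 24 h (0, 0.25, 0.5, 1 µM). After a PBS wash, stained with JC-1 in medium for 20 min at 37 °C and washed three times. Red aggregate and green monomer fluorescence were imaged by fluorescence microscopy; the red/green ratio was taken; three independent experiments.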

[10] = test system: PLC-PRF-5; test: Induction of apoptosis in human PLC/PRF/5 cells assessed as live cells at 0.5 uM incubated for 24 hrs by annexin V staining based cell counting method (reference value: 88.95%); assay type: functional
[11] = test system: PLC-PRF-5; test: Induction of apoptosis in human PLC/PRF/5 cells assessed as shrunken chromatin at 0.25 to 1 uM incubated for 24 hrs by Hoechst 33258 dye based fluorescence microscopic method; assay type: functional, cell-based
Summary of the method: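 About 2 × 10^4 cells per well were plated overnight and treated 24 h with 0, 0.25, 0.5 or 1 µM compound. Cells were fixed in 4% paraformaldehyde for 30 min at room temperature, stained with 20 µg/mL Hoechst 33258 for 20 min at 37 °C, and imaged by fluorescence microscopy.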

[12] = test system: PLC-PRF-5; test: Induction of apoptosis in human PLC/PRF/5 cells assessed as late apoptotic cells at 1 uM incubated for 24 hrs by annexin V staining based cell counting method (reference value: 4.81%); assay type: functional
[13] = test system: HepG2; test: Induction of ROS generation in human HepG2 cells by DCFH-DA staining-based flow cytometric analysis; assay type: functional, cell-based
Summary of the method: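 Cells were treated with 0, 0.25, 0.5 or 1 µM compound, stained with 10 µM DCFH-DA for 20 min at 37 °C, washed three times, resuspended in PBS and read by flow cytometry. Data are mean ± SD of three independent experiments.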

[14] = test system: PLC-PRF-5; test: Inhibition of colony formation in human PLC/PRF/5 cells at 0.5 uM incubated for 10 days by crystal violet staining based microscopic method relative to control; assay type: functional; details: PLC-PRF-5, 240 h
Summary of the method: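 Five hundred cells plated per 30 mm dish and left 12 h. Medium with compound was added (0, 0.1, 0.5, 1 µM) or DMSO as negative control, and cells grew 10 days. Colonies were fixed in methanol 15 min, stained with 0.1% crystal violet 15 min, photographed and counted. Colony size was checked by microscope. Relative colony number is mean ± SD of ≥3 independent experiments.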

[15] = test system: HepG2; test: Induction of apoptosis in human HepG2 cells assessed as late apoptotic cells at 0.5 uM incubated for 24 hrs by annexin V staining based cell counting method (reference value: 5.65%); assay type: functional
[16] = test system: HepG2; test: Induction of cell cycle arrest in human HepG2 cells assessed as accumulation at G2 phase at 0.5 uM incubated for 24 hrs by PI staining based flow cytometric analysis (reference value: 25.55%); assay type: functional
[17] = test system: HepG2; test: Induction of cell cycle arrest in human HepG2 cells assessed as accumulation at S phase at 1 uM incubated for 24 hrs by PI staining based flow cytometric analysis (reference value: 35.46%); assay type: functional
[18] = test system: HepG2; test: Induction of cell cycle arrest in human HepG2 cells assessed as accumulation at S phase at 0.25 uM incubated for 24 hrs by PI staining based flow cytometric analysis (reference value: 35.46%); assay type: functional
[19] = test system: PLC-PRF-5; test: Induction of apoptosis in human PLC/PRF/5 cells assessed as upregulation of Bax protein expression level incubated for 24 hrs by Western blot analysis; assay type: functional, cell-based; summary of the method: as §1
[20] = test system: HepG2; test: Induction of apoptosis in human HepG2 cells assessed as live cells at 1 uM incubated for 24 hrs by annexin V staining based cell counting method (reference value: 87.35%); assay type: functional
[21] = test system: HepG2; test: Induction of apoptosis in human HepG2 cells assessed as live cells at 0.5 uM incubated for 24 hrs by annexin V staining based cell counting method (reference value: 87.35%); assay type: functional
[22] = test system: HepG2; test: Induction of cell cycle arrest in human HepG2 cells assessed as accumulation at G1 phase at 0.25 uM incubated for 24 hrs by PI staining based flow cytometric analysis (reference value: 37.06%); assay type: functional
[23] = test system: PLC-PRF-5; test: Induction of apoptosis in human PLC/PRF/5 cells assessed as early apoptotic cells at 0.5 uM incubated for 24 hrs by annexin V staining based cell counting method (reference value: 5.65%); assay type: functional
[24] = test system: PLC-PRF-5; test: Induction of cell cycle arrest in human PLC/PRF/5 cells assessed as accumulation at G2 phase at 0.25 uM incubated for 24 hrs by PI staining based flow cytometric analysis (reference value: 18.05%); assay type: functional

IC50 [1]: 1.36 µM
Structure (SMILES): C=C1C(=O)[C@]23[C@H](OC(=O)/C=C/c4ccc(OC)cc4)[C@H]1CC[C@H]2[C@@]12CO[C@]3(O)[C@@H](O)[C@@H]1C(C)(C)CC[C@@H]2O
Activity [2]: 4.1%
Ratio IC50 [3]: 1.8
Activity [4]: 5.7%
Activity [5]: 20.7%
Activity [6]: Dose-dependent effect
Activity [7]: Active
Activity [8]: 43.13%
Activity [9]: Dose-dependent effect
Activity [10]: 64.3%
Activity [11]: Active
Activity [12]: 36.66%
Activity [13]: Dose-dependent effect
inhibition at 0.5 µM [14]: 100%
Activity [15]: 7.55%
Activity [16]: 23.84%
Activity [17]: 30.88%
Activity [18]: 33.94%
Activity [19]: Dose-dependent effect
Activity [20]: 53.4%
Activity [21]: 77.75%
Activity [22]: 38.04%
Activity [23]: 16.04%
Activity [24]: 12.59%
